Compounds with a hit are over-represented: about 1% of the library has one in this group of screens.
T cell modulator – T cell immune modulation candidate. 2C CD8+ T cell-vesicle binding, flow cytometry; stronger effect = lower value. response (vesicle binding), % at 7 µM. 330,000 tested, 0.068% active;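 active means response, share of CD8 T cells binding vesicles, and their 90th percentile fluorescence all below set limits, cut at about 80% in these data, passing the limit was not always enough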;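 further: values below 100% mean blocked vesicle binding to the CD8+ T cells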
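Test system: purified 2C TCR transgenic mouse naive CD8+ T cells. Probe or stimulus: QL9-peptide-loaded Drosophila micro-vesicles bearing Ld, ICAM-1 and B7-1. Incubation: binding step 1.5 h, 37 °C, antibody labelling 20 min, ice. Measured by: flow cytometry of vesicle-bound cells.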
NALP1 inh – inhibitors of NALP1 inflammasome in yeast. S. cerevisiae NALP1/ASC/caspase-1 growth, X-gal OD620, 72 h. 280,000 tested, 0.61% active. AID 2071. inhibition, % at 10 µM; in the data active means inhibition mostly above about 24%, no sharp cut-off; inactive means mostly below about 32%
A1 inh – inhibitors of the anti-apoptotic protein A1, read as caspase activation. MEF A1-2A-BIM cells, Caspase-Glo 3/7 luminescence, 3 h; percent of clofoctol response, vehicle zero. caspase activation, % (concentration not given with the values). 330,000 tested, 0.066% active. AID 2462;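 active means over half of replicate activation scores above 10%, or exactly half above 10 with the replicate mean above 10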
NLRP3 yeast inh – NALP3 inhibition in yeast | Yeast reconstituted NLRP3/ASC/caspase-1, beta-gal luminescence, 24 h | inhibition, % at 10 µM | 330,000 tested, 0.39% active;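 active means inhibition of 50% or more; inactive means inhibition below 50%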;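 further: plate controls were induced DMSO wells for no effect and uninduced yeast grown without galactose for full effect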
The depositor's hits bear a star; i = inactive; u = inconclusive; x = no result shown.

SMILES	T cell modulator	NALP1 inh	A1 inh	NLRP3 yeast inh
C[C@H](CO)N1C[C@H](C)[C@@H](CN(C)Cc2ccc(Oc3ccccc3)cc2)Oc2c(NS(=O)(=O)c3cn(C)cn3)cccc2C1=O	339.2	x	2.2	9.9
COC(=O)c1scc(C)c1N/N=C(\C)c1cc(F)c(Cl)cc1F	205.8	42.0*	0.0	5.3
Cc1nonc1NC(=O)CSc1nnc(-c2ccoc2C)n1-c1cccc(Cl)c1	802.8	44.5*	0.0	0.8
S=C(Nc1ccccn1)c1ccccn1	12.3*	-12.7	-5.0	21.9
CSc1cccc(NC(=O)CCCn2c(=O)c3cccn3c3cccnc32)c1	170.4	18.8	-0.4	9.8
CN(CC(=O)Nc1ccc(Cl)c(C(F)(F)F)c1)C(=O)C1CC(=O)N(C2CCCC2)C1 (stereo not given)	310.8	x	0.7	5.9
O=C(Nc1ccc(S(=O)(=O)N2CCCC2)cc1)c1c(F)cccc1F	318.9	10.8	-0.6	12.4
O=C(COC(=O)c1ccc(F)cc1)NC1CC1	452.6	x	0.2	19.2
CC(=O)Oc1ccc2occ(C(=O)c3ccccc3)c2c1	467.5	x	-4.6	43.6
COc1ccc(-c2nc(CC(=O)Nc3cccc(S(=O)(=O)NC4=NCCC4)c3)cs2)cc1	286.3	x	x	7.9
Cn1c(=O)oc2cc(S(=O)(=O)NCc3ccc(F)cc3)ccc21	283.2	-10.0	0.5	13.5
CC(=O)c1c(C)[nH]c(C(=O)N2CCN(c3ncccn3)CC2)c1C	600.0	38.2*	0.2	-12.1
CCOc1ccc(OCCSc2nc(N)cc(=O)[nH]2)cc1	123.7	13.3	-5.6	7.8
O=C(COc1ccc(Cl)cc1[N+](=O)[O-])N1CCCCCC1	30.8*	-14.2	0.5	11.6
O=C(NCc1cccc(Cl)c1)C1CCCO1 (stereo not given)	178.3	31.9*	0.4	7.8
O=C(NNC(=S)NCc1ccco1)c1cccs1	278.5	1.0	0.4	7.7
Cc1ccc(C(=O)Nc2nc(-c3ccccn3)cs2)s1	793.4	x	-2.9	39.8
O=C(c1cc2ccccn2n1)N1CCCC1	x	10.2	x	x
COc1ccc(CCNC(=O)c2ccc(OCC(=O)N3CCOCC3)c(OC)c2)cc1	340.7	x	2.9	3.9
Cc1c(C)c2cc(Cl)c(OCC(=O)NCCCn3ccnc3)cc2oc1=O	222.7	2.7	-0.2	-3.9
O=C(COC(=O)c1ccc(Cl)c([N+](=O)[O-])c1)NC1CCCC1	208.0	-5.8	0.3	20.8
CCC(C)(C(=O)NC1CCCC1)N(Cc1cccs1)C(=O)Cc1cccs1 (stereo not given)	34.6*	2.8	0.6	33.3
CC(C)CN(Cc1cc(=O)oc2cc3c(cc12)CCCC3)CC(C)C	76.5*	3.7	-0.1	13.6
COc1cc2c3nnc(-c4ccc(F)cc4)c-3cn(Cc3ccc(F)cc3)c2cc1OC	484.9	34.9*	0.1	9.9
CC(=O)Nc1sc2c(c1-c1nc3ccccc3s1)CCN(C(C)C)C2	316.7	47.8*	u	-11.9
SMILES	T cell modulator	NALP1 inh	A1 inh	NLRP3 yeast inh
O=C(c1ccc([N+](=O)[O-])cc1)N(Cc1ccc(Br)cc1)N1C(=O)CCCC1=O	x	34.0*	-0.1	6.0
CCc1cc(=O)oc2cc(OC(C)=O)cc(OC(C)=O)c12	491.0	27.0*	0.4	10.2
Cn1c(C(=O)N2CCCC(C(=O)NCCN3CCOCC3)C2)cc2sccc21 (stereo not given)	273.8	30.2*	0.2	14.6
Cc1cc(C(=O)Nc2nncs2)oc1C	467.2	14.4	-2.4	38.8
COc1ccc(NC(=O)CSc2nnnn2C)cc1	360.6	11.7	-0.5	11.3
CCN1CCN(C(=O)C2CCC(=O)N(Cc3cccc(C(F)(F)F)c3)C2)CC1 (stereo not given)	252.0	7.3	0.3	21.6
O=C(NC(=S)Nc1cccnc1)c1cc2ccccc2o1	423.3	47.2*	-6.4	37.0
Cc1c(C=O)c2ccccn2c1C(=O)c1ccc(Cl)c([N+](=O)[O-])c1	303.2	-8.8	-0.4	18.8
c1ccc(CN2CCN(CCOCCOc3cccc4ccccc34)CC2)cc1	170.7	37.6*	0.3	30.7
CCNC(=O)Oc1ccc[nH]c1=O	209.0	36.8*	0.6	35.7
CC(=O)c1ccc2c(c1)N(CCCN1CCC(CCO)CC1)c1ccccc1S2	967.6	x	0.5	11.7
Cc1cccc(Nc2cc(C)c3c(O)cccc3n2)c1C	i	60.3*	-0.3	39.4
CCC(c1nnnn1Cc1ccccc1)N1CCN(C(=O)c2ccco2)CC1 (stereo not given)	228.3	33.9*	0.5	1.2
COc1ccc(OCC(N)=O)cc1	358.1	38.8*	-0.2	10.2
Cc1nnn(C23CC4CC(CC(CC(=O)Nc5cccc(F)c5)(C4)C2)C3)n1	249.4	28.9*	0.1	6.3
O=C(Nc1ccc(Cl)cc1Cl)N1CCN(c2ncccn2)CC1	283.9	42.2*	-0.1	24.0
Cc1ccc(C(=O)/C=C/C(=O)c2ccc(C)cc2)cc1	393.5	-7.6	9.9*	25.8
O=C(Nc1cccc(N=Cc2cc(Br)cc(Br)c2O)c1)c1ccco1	608.2	65.3*	0.3	x
CCCOc1ccc(C(=O)Nc2ccc(N3CCN(C(=O)c4ccco4)CC3)cc2)cc1	227.3	5.9	0.3	5.3
COc1ccc(C(=O)N2c3cc4c(cc3C(C)=CC2(C)C)OCO4)cc1	x	26*	x	x
Cc1ccc(C)c(S(=O)(=O)N2CCN(C(=O)[C@H](C)N3C(=O)C4CC=CCC4C3=O)CC2)c1 (stereo not given in full)	319.9	x	0.8	14.8
COc1ccc(COC(=O)CCc2c[nH]c3ccccc23)cc1F	244.4	10.6	0.4	32.0
Cc1ccccc1C(=O)NN1C(=O)CSC1=S	186.1	-1.9	0.1	-6.1
N=C1C(c2nc3ccccc3c(=O)[nH]2)=C(O)CN1c1ccccc1	x	37.8*	x	x
Cc1ccc(CNC(=O)CCc2cn(C)c3ccccc23)cc1	212.9	18.0	-0.6	26.9
SMILES	T cell modulator	NALP1 inh	A1 inh	NLRP3 yeast inh
COc1ccccc1N1C(=O)c2cccc3c(Cl)ccc(c23)C1=O	106.1	21.7	7.8*	21.8
CCCn1c(-c2nonc2N)nc2ccccc21	172.8	-2.6	0.0	20.6
CCc1ccc([C@@H]2CC=C(C(=O)O)[C@H](c3cccc(Cl)c3)N2S(=O)(=O)c2ccc(C)cc2)cc1	682.7	x	0.6	8.0
COC(=O)c1ccc2c(=O)[nH]c(CSc3nc(-c4ccc(F)cc4)cs3)nc2c1	77.7*	33.8	-0.5	5.4
CCCCNC(=O)NC1(C(F)(F)F)Oc2ccccc2O1	390.0	36.9*	-0.3	5.2
C=CCN=C1S/C(=C\N(C)C)C(=O)N1S(=O)(=O)c1ccc(C)cc1	303.2	x	-0.3	23.5
COC(=O)c1ccccc1NC(=O)CSc1n[nH]c(-c2cccnc2)n1	189.3	33.3*	-1.1	11.1
CC(C)(C)OC(=O)N1CCN(C(=O)c2[nH]cnc2C(=O)Nc2nccs2)CC1	352.7	x	0.5	-8.7
COc1ccccc1NC1=C(N2CCCCC2)C(=O)c2ccccc2C1=O	582.6	79.5*	-0.5	41.0
CN1CCN(C(=O)C2CCC(=O)N(Cc3cccc(C(F)(F)F)c3)C2)CC1 (stereo not given)	248.8	31.9*	2.0	1.8
c1ccc2c(Cn3ccnc3)cccc2c1	254.4	-1.6	0.8	19.8
